Here are results for twelve compounds from ChEMBL document CHEMBL1799969, “Development of endocannabinoid-based chemical probes for the study of cannabinoid receptors” (J Med Chem, 2011).

The term pKi denotes the negative decadic logarithm of the Ki, by convention in mol/L. Read a low pKi as a high Ki.

Assay [1] has as its target Cannabinoid receptor 2 (Homo sapiens, UniProt P34972). The assay can be described thus: Displacement of [3H]-CP55940 from human CB2 receptor expressed in HEK-293-EBNA cell membranes after 90 mins by scintillation counting. The essentials:
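Competitive radioligand binding with [3H]CP55940 on membranes of HEK-293-EBNA cells transfected with human CB1 or CB2 receptor. Ki derived from IC50 by the Cheng-Prusoff equation. Mean ± SEM of two to four independent experiments, each run in triplicate.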

The target of assay [2] is T1, Cannabinoid receptor 1 (Homo sapiens, UniProt P21554). The assay can be described thus: Displacement of [3H]-CP55940 from human CB1 receptor expressed in HEK-293-EBNA cell membranes after 90 mins by scintillation counting. (Loss of bound radioactivity is the signal in a displacement assay; it reports binding, not function.)
T1 sequence (P21554 whole entry): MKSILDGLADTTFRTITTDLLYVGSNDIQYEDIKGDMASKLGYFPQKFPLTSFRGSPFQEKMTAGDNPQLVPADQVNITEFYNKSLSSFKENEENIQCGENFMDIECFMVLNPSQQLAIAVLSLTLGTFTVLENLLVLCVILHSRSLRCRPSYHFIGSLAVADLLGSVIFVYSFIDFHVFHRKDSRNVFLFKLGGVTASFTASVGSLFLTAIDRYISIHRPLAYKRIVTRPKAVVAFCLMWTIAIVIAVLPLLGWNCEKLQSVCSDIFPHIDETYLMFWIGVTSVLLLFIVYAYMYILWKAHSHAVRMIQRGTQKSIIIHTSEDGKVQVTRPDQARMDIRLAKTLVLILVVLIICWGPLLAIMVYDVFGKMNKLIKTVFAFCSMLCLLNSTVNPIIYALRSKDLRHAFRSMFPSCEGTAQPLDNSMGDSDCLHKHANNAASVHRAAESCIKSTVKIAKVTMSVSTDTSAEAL
Assay [3] concerns the target T1, Cannabinoid receptor 1. The assay can be described thus: Binding affinity to CB1 receptor. The method, boiled down:
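Radioligand competition binding on membranes of HEK-293-EBNA cells transfected with human CB1 receptor, displacing [3H]CP55940. Ki obtained from IC50 by the Cheng-Prusoff equation. Two to four independent experiments, each run in triplicate; mean ± SEM reported.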

Assay [4] deals with T1, Cannabinoid receptor 1. The assay can be described thus: Binding affinity at CB1 receptor expressed in mouse HT22 cells at 1 uM incubated for 1 hr using strepavidin-Alexa Fluor 488 staining based by fluorescence microscopy. The class given is cell-based. The note with it: HT-22. The essentials:
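HT-22 mouse hippocampal cells transiently transfected with CB1 were incubated with the biotinylated probe at 1 μM for 1 h. Excess probe was removed and bound probe detected with streptavidin-Alexa Fluor 488. Nuclei were stained with Hoechst 33258 and imaged by fluorescence microscopy. Nontransfected cells, or an excess of HU210, served as specificity controls.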

Assay [5] deals with T1, Cannabinoid receptor 1. The assay can be described thus: Binding affinity at CB1 receptor expressed in mouse HT22 cells at 1 uM incubated for 1 hr using antiCB1-antibody based fluorescence microscopy. The note with it: HT-22. In kind it is cell-based. The essentials:
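Transfected HT-22 cells were treated in sequence with the probe (1 μM, 1 h), streptavidin-Alexa 488, anti-CB1 antibody and an anti-rabbit Alexa 633 conjugate. Co-labelling was imaged by fluorescence microscopy in the red channel and as a merge.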

pKi: −log10 of the molar value. Calls of active or inactive are those of the source. The rule behind the calls is not given here.

Cannabinoid receptor 2, sequence (P34972 whole entry): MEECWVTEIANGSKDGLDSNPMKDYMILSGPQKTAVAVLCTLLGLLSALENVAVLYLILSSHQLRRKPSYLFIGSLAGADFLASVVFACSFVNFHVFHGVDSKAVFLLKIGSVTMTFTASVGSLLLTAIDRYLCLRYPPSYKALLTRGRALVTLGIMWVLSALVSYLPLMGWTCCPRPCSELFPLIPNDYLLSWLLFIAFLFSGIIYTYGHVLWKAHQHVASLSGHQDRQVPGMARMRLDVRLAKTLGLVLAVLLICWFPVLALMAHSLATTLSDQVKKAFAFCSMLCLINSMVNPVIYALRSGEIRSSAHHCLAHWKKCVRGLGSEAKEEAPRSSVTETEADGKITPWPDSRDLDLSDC

With `C#CCCCC(=O)OC[C@@H](C)NC(=O)CCC/C=C\C/C=C\C/C=C\C/C=C\CCCCC`, the pKi is below 5.70 in assay [1] and 5.70 in assay [2].
The like results for `CCCCC/C=C\C/C=C\C/C=C\C/C=C\CCCC(=O)OC(CO)COC(=O)CCCCCNC(=O)CCCC[C@@H]1SC[C@@H]2NC(=O)N[C@@H]21` (stereo partly drawn) were, in that order, 6.42 and below 5.30.
The like results for `C#CCCCC(=O)OCC(CO)OCCCC/C=C\C/C=C\C/C=C\C/C=C\CCCCC` (stereo not drawn) were, in that order, 7.07 and 7.07.
For the compound `CCCCC/C=C\C/C=C\C/C=C\C/C=C\CCCC(=O)N[C@H](C)COC(=O)CCCCCNC(=O)CCCC[C@@H]1SC[C@@H]2NC(=O)N[C@@H]21`, the figures for the pKi in assay [1] and in assay [2] were below 5.70 and 5.70, respectively.
Regarding `C[C@H](CO)NC(=O)CCC/C=C\C/C=C\C/C=C\C/C=C\CCCCOC(=O)CCCCCNC(=O)CCCC[C@@H]1SC[C@@H]2NC(=O)N[C@@H]21`, the pKi in assay [1] was below 5.70; in assay [2] it was 5.70.
For the compound `CCCCC/C=C\C/C=C\C/C=C\C/C=C\CCCC(=O)OC(CO)CO` [2-ARACHIDONOYLGLYCEROL], the pKi in assay [1] was 5.89.
In the case of `CCCCC/C=C\C/C=C\C/C=C\C/C=C\CCCCOC(CO)CO`, the pKi was below 6.00 in assay [1] and 7.60 in assay [2].
Take `CCCCCCC(C)(C)c1cc(O)c2c(c1)OC(C)(C)[C@@H]1CC=C(CO)C[C@@H]21`: the pKi in assay [3] is 10.22.
`C#CCCCC(=O)N[C@@H](Cc1ccc(C(=O)c2ccccc2)cc1)C(=O)OC[C@@H](C)NC(=O)CCC/C=C\C/C=C\C/C=C\C/C=C\CCCCC`: the pKi in assay [1] is below 5.70; in assay [2], 5.70.
For `Cc1cc(-c2cc(C(=O)NC3C4(C)CCC(C4)C3(C)C)nn2Cc2ccc(CNCCCCCCN)cc2)ccc1Cl` (stereo not drawn), in assay [1], the pKi was 6.59.
Take `CCCCC/C=C\C/C=C\C/C=C\C/C=C\CCCCOC(CO)COC(=O)CCCCCNC(=O)CCCC[C@@H]1SC[C@@H]2NC(=O)N[C@@H]21` (stereo partly drawn): the pKi is 6.35 in assay [1] and 6.66 in assay [2]. Further, the outcome in assay [4] and in assay [5] was Active.
Take `O=C(CCCC[C@@H]1SC[C@@H]2NC(=O)N[C@@H]21)NCCCCCC(=O)OCCCC/C=C\C/C=C\C/C=C\C/C=C\CCCC(=O)NC1CC1`: the pKi in assay [1] and in assay [2] was below 5.70 in each case.
